Read-outs that look alike come from different tables or passages of the source.
How the values were obtained:
normal rats [1] = test: Food intake and body weight during 6-day CB1 antagonist infusion in lean rats; type: in vivo, rat; conditions: 6 days; for body weight / food intake: lean rats
In short: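 Rats on standard chow received test compound for 6 days, either 3 or 5 μg/rat per day icv or 5 μg/rat per day s.c. Both routes used osmotic minipumps. Vehicle was isotonic saline with 0.3% Tween 80. Icv cannula placement was checked by drinking response to icv angiotensin II (5 ng/μl). Vehicle pair-fed rats got the treated group's daily intake before dark onset. Food intake and body weight were recorded daily. n=5–7, means ± SE.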

DIO rats [2] = type: in vivo, rat; conditions: 6 days
DIO rats [3] = test: Plasma measurements after central or global CB1 blockade in DIO rats; type: in vivo; conditions: Central CB1 blockade, icv 5 μg/rat per day, 6 days, mean ± SE
In short: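 Diet-induced obese rats (45% high-fat diet, 8 weeks) got test compound 5 μg/rat per day icv for 6 days, alongside vehicle and pair-fed controls. Plasma glucose was measured by the glucose oxidase method, and nonesterified fatty acids by commercial kit. Corticosterone and insulin were measured by double-antibody radioimmunoassay. Means ± SE.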

[4] = type: in vivo, mice (C57BL/6J; conditions: male, C57BL/6J, mouse, ip, 10 mg/kg
DIO rats [5] = test: Triglyceride content in epididymal WAT and plasma of DIO rats; type: in vivo, rat; conditions: 6 days
In short: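 Diet-induced obese rats received test compound for 6 days, either 5 μg/day icv by minipump or 10 mg/kg per day i.p., alongside vehicle and pair-fed groups. Lipids were extracted from epididymal WAT. After the organic solvent was evaporated, triglyceride was measured enzymatically in duplicate. Plasma triglyceride was measured by commercial kit. n=5–7, means ± SE.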

normal rats [6] = test: Quantitative RT-PCR of lipid metabolism enzymes in WAT and liver of lean rats; type: in vivo, rat; conditions: 6 days
In short: (§1)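 Lean or diet-induced obese rats received 6-day treatment with vehicle and pair-fed controls. Epididymal WAT and liver were freeze-clamped and kept at −80°C. Real-time qPCR used SYBR Green, ~70 ng template cDNA and primers at 0.5 μmol/l final. Relative levels came from a standard curve and were normalised to ribosomal protein S29 in WAT and cyclophilin A in liver. n=5–7, means ± SE.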

DIO rats [7] = type: in vivo, rat
In short: as §1

DIO rats [8] = type: in vivo, rat; conditions: 6 days; remark: listed apart in the source
In short: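 Male Sprague-Dawley rats were fed a 45% high-fat diet for 8 weeks, then given vehicle or test compound for 6 days, with a vehicle pair-fed group. They were fasted overnight and anaesthetised with pentobarbital 50 mg/kg i.p. Clamps were run basal and insulin-stimulated (200 mU/ml) with D-[U-14C]glucose infusion (5 μCi/ml). A 2-deoxy-D-[1-3H]glucose bolus (30 μCi/rat) followed, and tissue 2-DG-6-P gave a utilisation index in ng/min/mg. n=5–7.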

[9] = system: diet-induced obese (DIO) mice; conditions: cited from earlier work
Zucker rats = conditions: cited from earlier work
[10] = system: isolated soleus muscle of ob/ob mice; conditions: cited from earlier work
rat = conditions: acute intracerebroventricular injection, 3 μg/rat per day; cited from earlier work
obese Zucker rats = conditions: 30 mg/kg, 8 weeks; cited from earlier work
CB1 receptor = conditions: by reducing food intake and increasing energy expenditure and fat oxidation; cited from earlier work
[11] = intracerebroventricular 3 μg/rat per day
[12] = intracerebroventricular 5 μg/rat per day
[13] = peripheral 5 μg/rat per day via subcutaneous minipumps
[14] = normal rats, icv 5 μg/day, similar in vehicle pair-fed group
[15] = ip 10 mg/kg, 6 days, independent of hypophagia

Question: With Cc1c(C(=O)NN2CCCCC2)nn(-c2ccc(Cl)cc2Cl)c1-c1ccc(Cl)cc1 [SR141716, Rimonabant] as the compound, how does the body weight (normal rats [1]; [11]) read?
Answer: no effect

Question: And the food intake (normal rats [1]; [11])?
Answer: no effect

Question: What about the body weight (normal rats [1]; [12]) of the same compound?
Answer: loss of body weight

Question: What about the body weight (normal rats [1]; [13]) of the same compound?
Answer: unable to detect changes

Question: And the food intake (normal rats [1]; [13])?
Answer: unable to detect changes

Question: What about the “decrease in food intake” value (normal rats [1]; normal rats, intracerebroventricular 5 μg/rat per day) of the same compound?
Answer: 17%

Question: What about the “decrease in food intake” value (DIO rats [2]; [12]) of the same compound?
Answer: 31%

Question: And the body weight (DIO rats [2]; intracerebroventricular 5 μg/rat per day, mimicked by pair feeding)?
Answer: loss of body weight

Question: What about the “decrease in food consumption” value (DIO rats [2]; intraperitoneal 10 mg/kg per day, P < 0.01) of the same compound?
Answer: 40%

Question: What about the “Corticosterone (plasma)” value (DIO rats [3]) of the same compound?
Answer: 59.77 ± 7.26 ng/mL

Question: What about the “Glucose (plasma)” value (DIO rats [3]) of the same compound?
Answer: 3.78 ± 0.12 mmol/L

Question: What about the “Insulin (plasma)” value (DIO rats [3]) of the same compound?
Answer: 0.58 ± 0.12 ng/mL

Question: And the “Nonesterified fatty acids (plasma)” value (DIO rats [3])?
Answer: 0.66 ± 0.13 mmol/L

Question: What about the Cmax ([4]; brain) of the same compound?
Answer: 1010 ± 384 ng/g

Question: And the concentration at 25.1 h ([4]; brain)?
Answer: 186 ± 37.5 ng/g

Question: What about the half-life ([4]; brain) of the same compound?
Answer: 9.44 h

Question: What about the Cmax ([4]; serum) of the same compound?
Answer: 258 ± 58.9 ng/mL

Question: What about the concentration at 25.1 h ([4]; serum) of the same compound?
Answer: 20.5 ± 9.25 ng/mL

Question: What about the half-life ([4]; serum) of the same compound?
Answer: 6.33 h

Question: What about the “triglyceride levels in WAT” value (DIO rats [5]; icv 5 μg/day) of the same compound?
Answer: did not modify

Question: And the “triglyceride levels in plasma” value (DIO rats [5]; icv 5 μg/day)?
Answer: did not modify

Question: And the WAT triglyceride content (DIO rats [5]; ip 10 mg/kg, not observed in vehicle pair-fed group)?
Answer: decreased

Question: And the “WAT mRNA expression of lipid metabolism enzymes” value (normal rats [6]; lean rats, 5 μg/rat per day given peripherally)?
Answer: no change

Question: What about the “liver gene expression of key enzymes regulating triglyceride metabolism” value (normal rats [6]; lean rats, icv 5 μg/day) of the same compound?
Answer: No significant difference

Question: What about the “WAT expression of CPT-1” value (normal rats [6]; [14]) of the same compound?
Answer: increased

Question: What about the “WAT expression of genes promoting lipogenesis and triglyceride storage (FAS, SCD-1, ACCα, LPL)” value (normal rats [6]; [14]) of the same compound?
Answer: markedly reduced

Question: And the “expression of hormone-sensitive lipase and adipose triglyceride lipase” value (DIO rats [7]; WAT, drug treatment (data not shown))?
Answer: not modified

Question: What about the “WAT CPT-1 expression” value (DIO rats [7]; icv 5 μg/day, 6 days) of the same compound?
Answer: trend toward an increase

Question: And the “WAT SCD-1 expression” value (DIO rats [7]; icv 5 μg/day, 6 days, also present in pair-fed group)?
Answer: decrease

Question: And the “liver SCD-1 expression” value (DIO rats [7]; icv 5 μg/day, 6 days, similar decrease in vehicle pair-fed animals)?
Answer: decreased

Question: What about the “liver gene expression of lipid metabolism enzymes” value (DIO rats [7]; ip 10 mg/kg, 6 days) of the same compound?
Answer: No modification

Question: What about the “liver expression of glucose-6-phosphatase” value (DIO rats [7]; ip 10 mg/kg, 6 days, also in vehicle pair-fed group) of the same compound?
Answer: marked decrease

Question: What about the “WAT CPT-1 expression” value (DIO rats [7]; [15]) of the same compound?
Answer: increase

Question: And the “WAT SCD-1 expression” value (DIO rats [7]; [15])?
Answer: decrease

Question: And the overall insulin sensitivity (DIO rats [8]; icv 5 μg/day)?
Answer: failed to elicit any change

Question: And the “glucose infusion rate (GIR)” value (DIO rats [8]; icv 5 μg/day, vs vehicle)?
Answer: identical

Question: What about the “glucose uptake in skeletal muscle and WAT” value (DIO rats [8]; icv 5 μg/day, vs vehicle) of the same compound?
Answer: identical

Question: And the “hepatic glucose production (HGP)” value (DIO rats [8]; icv 5 μg/day, vs vehicle)?
Answer: identical

Question: What about the overall insulin sensitivity (DIO rats [8]; ip 10 mg/kg) of the same compound?
Answer: enhanced

Question: What about the “hepatic glucose production (HGP)” value (DIO rats [8]; ip 10 mg/kg, comparable in vehicle pair-fed rats) of the same compound?
Answer: suppressed

Question: What about the “glucose utilization by adipose tissue” value (DIO rats [8]; ip 10 mg/kg, food-independent effect) of the same compound?
Answer: increased

Question: What about the “glucose infusion rate (GIR)” value (DIO rats [8]; ip 10 mg/kg, similar increase in vehicle pair-fed group) of the same compound?
Answer: higher

Question: And the body weight [9]?
Answer: maintained reduction

Question: And the food intake [9]?
Answer: transient suppression

Question: What about the body weight (Zucker rats) of the same compound?
Answer: maintained reduction

Question: What about the food intake (Zucker rats) of the same compound?
Answer: transient suppression

Question: What about the glucose uptake [10] of the same compound?
Answer: increases

Question: What about the food intake (rat) of the same compound?
Answer: decreases

Question: What about the hepatic lipid metabolism (obese Zucker rats) of the same compound?
Answer: food intake–independent effect

Question: Which body weight (CB1 receptor) does the source give for C[C@H](NC(=O)C(C)(C)Oc1ccc(C(F)(F)F)cn1)[C@@H](Cc1ccc(Cl)cc1)c1cccc(C#N)c1 [taranabant] here?
Answer: weight loss

From PMC2570394 (Diabetes, 2008)
